Reference: ChEMBL document CHEMBL1148703, “Synthesis and antiviral evaluation of 6-(alkyl-heteroaryl)furo[2,3-d]pyrimidin-2(3H)-one nucleosides and analogues with ethynyl, ethenyl, and ethyl spacers at C6 of the furopyrimidine core” (J Med Chem, 2007)
pEC50, pIC50: −log10 of the molar value.

Columns and labels:
Human alphaherpesvirus 3 [1] = assay: Antiviral activity against TK+ VZV YS in HEL cells assessed as reduction of virus plaque formation after 5 days; assay type: functional, organism-based; details: Human alphaherpesvirus 3, YS, 120 h
Human betaherpesvirus 5 [2] = assay: Antiviral activity against HCMV Davis in HEL cells assessed as reduction of virus plaque formation after 7 days; assay type: functional, organism-based; details: Human betaherpesvirus 5, Davis, 168 h
Procedure, shortened: (§1)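 Confluent HEL fibroblasts were infected with HCMV at 100 pfu per well. After 2 h the residual virus was removed and medium with a range of compound concentrations was added (duplicate). Cells were incubated 7 days at 37 °C, then fixed with ethanol and stained with Giemsa. Virus-induced cytopathicity was scored microscopically, and EC50 was read from graphic plots of % cytopathicity versus concentration.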

[3] = Cytotoxicity against HEL cells assessed as alteration in cell morphology after 3 days; assay type: cell-based; details: human
[4] = Cytotoxicity against HEL cells after 3 days; assay type: cell-based; details: human
Procedure, shortened: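 HEL cells were seeded at 5 × 10^3 cells/well and allowed to grow for 24 h. Medium containing graded compound concentrations was then added, followed by 3 days at 37 °C. Cell number was counted with a Coulter counter.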

Human alphaherpesvirus 3 [5] = assay: Antiviral activity against TK+ VZV OKA in HEL cells assessed as reduction of virus plaque formation after 5 days; assay type: functional, organism-based; details: Human alphaherpesvirus 3, OKA, 120 h
Human alphaherpesvirus 3 [6] = assay: Antiviral activity against thymidine kinase deficient VZV 07/1 in HEL cells assessed as reduction of virus plaque formation after 5 days; assay type: functional, organism-based; details: Human alphaherpesvirus 3, 07/1, HEL, 120 h
Human betaherpesvirus 5 [7] = assay: Antiviral activity against HCMV AD169 in HEL cells assessed as reduction of virus plaque formation after 7 days; assay type: functional, organism-based; details: Human betaherpesvirus 5, AD169, HEL, 168 h; procedure, shortened: as §1
Thymidine kinase = molecular target: T1, Thymidine kinase (Varicella-zoster virus (strain Dumas) (HHV-3) (Human herpesvirus 3), UniProt P09250); assay: Inhibition of VZV thymidine kinase; parameters: species or system Human alphaherpesvirus 3
T1 sequence (P09250 whole entry): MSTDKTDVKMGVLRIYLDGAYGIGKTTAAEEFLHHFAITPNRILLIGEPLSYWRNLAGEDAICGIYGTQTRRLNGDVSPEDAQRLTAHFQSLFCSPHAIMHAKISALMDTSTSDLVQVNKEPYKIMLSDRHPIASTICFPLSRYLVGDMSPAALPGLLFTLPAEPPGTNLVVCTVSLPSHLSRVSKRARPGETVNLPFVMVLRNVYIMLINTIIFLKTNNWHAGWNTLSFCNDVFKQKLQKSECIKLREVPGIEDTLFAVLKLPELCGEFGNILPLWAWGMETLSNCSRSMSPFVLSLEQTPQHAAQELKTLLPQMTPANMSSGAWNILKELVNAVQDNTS
Procedure, shortened: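 VZV TK enzyme assay in 50 mM Tris-HCl pH 8.0 with 2.5 mM MgCl2, 10 mM DTT, 2.5 mM ATP, 10 mM NaF, 1.0 mg/mL BSA and 1 µM [CH3-3H]dThd (0.1 µCi). Run 30 min at 37 °C, spotted on DE-81 discs, washed, radioactivity counted.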

Human alphaherpesvirus 3 [8] = assay: Antiviral activity against thymidine kinase deficient VZV YS/R in HEL cells assessed as reduction of virus plaque formation after 5 days; assay type: functional, organism-based; details: Human alphaherpesvirus 3, YS/R, 120 h

Row | Structure (SMILES) | pEC50 (Human alphaherpesvirus 3 [1]) | pEC50 (Human betaherpesvirus 5 [2]) | MCC at 72 h [3] | CC50 at 72 h [4] | pEC50 (Human alphaherpesvirus 3 [5]) | pEC50 (Human alphaherpesvirus 3 [6]) | pEC50 (Human betaherpesvirus 5 [7]) | pIC50 (Thymidine kinase) | pEC50 (Human alphaherpesvirus 3 [8])
1 | Nc1nc2c(ncn2COC(CO)CO)c(=O)[nH]1 [GANCICLOVIR] | 5.64 | 5.06 | > 200 µM | > 200 µM |  |  |  |  | 
2 | O=c1nc2oc(CCc3ccccc3)cc2cn1[C@H]1C[C@H](O)[C@@H](CO)O1 |  | < 3.25 | > 560 µM | > 560 µM | 3.42 | < 3.25 | < 3.25 |  | 
3 | CCCCCc1ccc(-c2cc3cn([C@H]4C[C@H](O)[C@@H](CO)O4)c(=O)nc3o2)cn1 | 7.05 | < 4.70 | 100 µM | > 50 µM | 6.89 | < 4.70 | < 4.70 | 4.74 | < 4.70
4 | CCCCCCCCC#Cc1cc2cn([C@H]3C[C@H](O)[C@@H](CO)O3)c(=O)nc2o1 |  |  |  |  |  |  |  | 3.66 | 
5 | Cc1ccc(CCc2cc3cn([C@H]4C[C@H](O)[C@@H](CO)O4)c(=O)nc3o2)cc1 |  | < 3.27 | 540 µM | > 540 µM | < 3.85 | < 3.85 | < 3.27 |  | 
6 | CCCc1ccc(CCc2cc3cn([C@H]4C[C@H](O)[C@@H](CO)O4)c(=O)nc3o2)cc1 | ≤ 4.30 | < 3.89 | ≥ 130 µM | > 130 µM | < 3.89 | < 4.30 | < 3.89 | < 3.30 | < 3.89
7 | CCCCCc1cnc(-c2cc3cn([C@H]4C[C@H](O)[C@@H](CO)O4)c(=O)nc3o2)nc1 | 5.70 | < 4.00 | > 100 µM | > 50 µM | 5.72 | < 4.00 | < 4.00 | 4.62 | < 4.00
8 | Cc1ccc(C#Cc2cc3cn([C@H]4C[C@H](O)[C@@H](CO)O4)c(=O)nc3o2)cc1 | 4.39 | < 3.89 | ≥ 510 µM | 510 µM | 4.18 | 4.44 | 3.29 |  | 
9 | O=c1nc2oc(C#Cc3ccccc3)cc2cn1[C@H]1C[C@H](O)[C@@H](CO)O1 | 4.00 | < 3.85 | > 570 µM | > 570 µM | ≤ 3.85 | < 3.85 | < 3.85 | 3.31 | < 3.85
10 | CCCCCCCCCCc1cc2cn([C@H]3C[C@H](O)[C@@H](CO)O3)c(=O)nc2o1 | 7.18 | 4.19 | ≥ 130 µM | > 510 µM | 7.03 | < 4.29 | < 3.89 | ≤ 3.30 | < 4.29
11 | CCCCCc1ccc(-c2cc3cn([C@H]4C[C@H](O)[C@@H](CO)O4)c(=O)nc3o2)nc1 |  | < 4.00 | > 100 µM | > 50 µM | 7.15 | < 4.00 | < 4.00 | 5.38 | < 4.00
12 | CCCCCCc1ccc(-c2cc3cn([C@H]4C[C@H](O)[C@@H](CO)O4)c(=O)nc3o2)cn1 | 7.05 | < 4.70 | 100 µM | > 50 µM | 6.85 | < 4.70 | < 4.70 | 4.52 | < 4.70
13 | O=c1[nH]c(=O)n([C@H]2C[C@H](O)[C@@H](CO)O2)cc1/C=C/Br [BRIVUDINE] | 8.00 |  | > 150 µM | > 150 µM | 8.00 | ≤ 4.00 |  |  | ≤ 3.89
14 | CCCCc1ccc(-c2cc3cn([C@H]4C[C@H](O)[C@@H](CO)O4)c(=O)nc3o2)nc1 | 6.44 | < 4.00 | > 100 µM | > 50 µM | 6.64 | < 4.00 | < 4.00 | 4.47 | < 4.00
15 | CCCCCCc1ccc(-c2cc3cn([C@H]4C[C@H](O)[C@@H](CO)O4)c(=O)nc3o2)nc1 | 7.35 | < 4.00 | > 100 µM | > 50 µM | 7.22 | < 4.00 | < 4.00 | 5.43 | 4.15
16 | CCCCCc1ccc(-c2cc3cn([C@H]4C[C@H](O)[C@@H](CO)O4)c(=O)nc3o2)cc1 [CF1743] |  |  | > 1.3 µM |  |  |  |  |  | 
17 | CCCCCc1ccc(C#Cc2cc3cn([C@H]4C[C@H](O)[C@@H](CO)O4)c(=O)nc3o2)cc1 | 4.72 | 4.96 | 470 µM | 110 µM | 4.77 | 4.15 | 4.89 |  | 
18 | CCCCCCCC/C=C/c1cc2cn([C@H]3C[C@H](O)[C@@H](CO)O3)c(=O)nc2o1 | 6.14 | 5.08 | ≥ 120 µM | 230 µM | 5.92 | < 4.32 | 4.66 | 4.19 | 4.59
19 | CCCCCc1ccc(CCc2cc3cn([C@H]4C[C@H](O)[C@@H](CO)O4)c(=O)nc3o2)cc1 |  | < 3.92 | ≥ 470 µM | > 470 µM | 4.74 | < 3.92 | < 3.92 |  | 
20 | CCCC#Cc1ccc(-c2cc3cn([C@H]4C[C@H](O)[C@@H](CO)O4)c(=O)nc3o2)cn1 | 7.22 | < 4.70 | ≥ 100 µM | > 50 µM | 7.05 | < 4.70 | < 4.70 | 5.54 | < 4.70
21 | CCCCCCc1cnc(-c2cc3cn([C@H]4C[C@H](O)[C@@H](CO)O4)c(=O)nc3o2)nc1 | 6.15 | < 4.00 | > 100 µM | > 50 µM | 6.20 | < 4.00 | < 4.00 | 4.82 | < 4.00
22 | CCCc1ccc(C#Cc2cc3cn([C@H]4C[C@H](O)[C@@H](CO)O4)c(=O)nc3o2)cc1 | 4.57 | 5.06 | 87 µM | > 120 µM | 4.39 | < 4.30 | 4.82 |  | < 4.30
23 | Nc1nc2c(ncn2COCCO)c(=O)[nH]1 [ACYCLOVIR] |  |  | > 220 µM | > 890 µM |  |  |  |  | 
